High-throughput results from PubChem.
APJ ag – APJ receptor agonism; AID 2520; P35414; activation, % at 20 µM; 330,000 tested, 0.11% active; CHO-K1 APJ PathHunter beta-arrestin, luminescence; 0% DMSO wells, 100% apelin;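 active means activation more than six SD over the plate average, tested at 20 µM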
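Assay system: CHO-K1 APJ beta-arrestin complementation cell line / Compound: single test compound dose, 20 µM final, 1% DMSO / Times: overnight seeding, 90 min compound at 25 °C, 1 h detection / Technique: beta-gal luminescence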
GAA850 FXN act – activators of GAA850 frataxin (FXN) promoter; HEK293 lucGAA850 FXN promoter luciferase reporter, 24 h; percent of 10 µM SAHA response; activation, % at 6 µM; 360,000 tested, 0.56% active; AID 540364;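 active means activation above the average of all compounds screened plus 3 SD, cutoff fixed separately per campaign, cut at about 7.5% in these data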
CCR6 antagonist – CCR6 (human) receptor antagonism; P51684; inhibition, % at 20 µM; 340,000 tested, 0.49% active; CHO-K1 CCR6 PathHunter beta-arrestin, luminescence, CCL20-stimulated; AID 493098;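 active means compounds whose inhibition of the agonist-driven luminescence signal at 20 µM reaches about 50%, limit read from the data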;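 further: cells stimulated with CCL20 at 14 nM final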
Target sequence (P51684 whole entry, looked up): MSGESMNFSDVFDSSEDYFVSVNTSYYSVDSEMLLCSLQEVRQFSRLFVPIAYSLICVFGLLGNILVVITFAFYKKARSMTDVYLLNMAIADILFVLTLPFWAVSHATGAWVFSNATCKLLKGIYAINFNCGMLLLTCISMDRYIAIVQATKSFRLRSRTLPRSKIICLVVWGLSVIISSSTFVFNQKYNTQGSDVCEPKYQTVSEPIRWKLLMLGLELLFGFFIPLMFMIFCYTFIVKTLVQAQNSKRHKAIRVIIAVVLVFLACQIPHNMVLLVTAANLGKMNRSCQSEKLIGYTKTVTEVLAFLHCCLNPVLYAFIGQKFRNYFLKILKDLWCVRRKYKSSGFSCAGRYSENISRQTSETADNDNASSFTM
CXCR6 inh – CXCR6 (human) receptor inhibition; O00574; CHO-K1 PathHunter CXCR6 beta-arrestin, luminescence; inhibition, % at 20 µM; 360,000 tested, 0.36% active; in the data active means inhibition above about 34%, passing the limit was not always enough;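 further: antagonist mode with CXCL16 agonist at 10 nM final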
EBI2 antag – blocks human EBI2 receptor beta-arrestin signaling; P32249; EBI2 beta-arrestin recruitment, luminescence, 7a,25-OHC stimulated; inhibition, % at 5 µM; 360,000 tested, 0.81% active; AID 651636; in the data active means inhibition above about 38%;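 further: enzyme fragment complementation signal reports receptor beta-arrestin coupling in cells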
APJ antag – blocks the human apelin receptor APJ. P35414. CHO-K1 APJ beta-arrestin complementation, luminescence. inhibition, % at 20 µM. 330,000 tested, 0.32% active. AID 2521;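 active means inhibition above about 40% at 20 µM, limit read from the data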;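 further: cells challenged with 10 nM apelin-13 agonist together with compound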
GAA30 counter – counter-screen for GAA850 frataxin promoter activators: GAA30 promoter activation | shares compounds with GAA850 FXN act | HEK293 lucGAA30 FXN promoter luciferase, 24 h; DMSO = 0%, 5 µM ipriflavone = 100% | activation, % at 6 µM | 1,900 tested, 66% active;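 active means mean activation above the mean of solvent-only control wells plus 3 SD, cut at about 22% in these data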;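 further: counterscreen of GAA850 promoter hits where activity marks nonselective or luminescence artifacts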
FXN GAA850 conf – GAA850 FXN promoter activation confirmation; AID 588351; shares compounds with GAA850 FXN act; HEK293 lucGAA850 FXN promoter luciferase reporter, 24 h; 100% = activation by SAHA; activation, % at 6 µM; 1,900 tested, 86% active;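 active means mean activation above a set limit taken from the primary screen, cut at about 8% in these data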
Numbers stand for hits. Compounds with a hit are over-represented: about 2% of the library has one in this group of screens.

CCOC(CN=c1nc(N(C)C)ss1)OCC was read as GAA850 FXN act 8.2, CCR6 antagonist 92, CXCR6 inh 60, EBI2 antag inactive, GAA30 counter inactive and FXN GAA850 conf 10.
OC12CCCCC1C(c1ccc3c(c1)OCO3)N(Cc1ccc(F)cc1)CC2 (centres undefined) was read as APJ ag inactive, GAA850 FXN act 15, CCR6 antagonist inactive, CXCR6 inh inactive, EBI2 antag inactive, APJ antag inactive, GAA30 counter inactive and FXN GAA850 conf 12.
For Cc1ccc(-c2nc(CN3CCCCC3)cc(CN3CCCCC3)c2O)cc1 the results were APJ ag inactive, GAA850 FXN act 7.9, CCR6 antagonist inactive, CXCR6 inh inactive, EBI2 antag inactive, APJ antag inactive, GAA30 counter 29 and FXN GAA850 conf 17.
OCC(O)[C@@H](O[C@H]1O[C@H](CO)[C@@H](O)[C@H](O)[C@H]1O)[C@H](O)[C@@H](O)CO (some centres undefined) was read as APJ ag inactive, GAA850 FXN act inactive, CCR6 antagonist inactive, CXCR6 inh inactive, EBI2 antag inactive and APJ antag inactive.
Cc1cc(NC(=O)c2ccc3nc(C)sc3c2)no1 was read as APJ ag inactive, GAA850 FXN act 7.7, CCR6 antagonist inactive, CXCR6 inh inactive, EBI2 antag inactive, APJ antag inactive, GAA30 counter 111 and FXN GAA850 conf 33.
`CC1=CC(C)(C)Nc2ccc(OC(=O)CN3C(=O)c4ccccc4C3=O)cc21` gave APJ ag inactive, GAA850 FXN act 8.7, CCR6 antagonist inactive, CXCR6 inh inactive, EBI2 antag inactive, APJ antag inactive, GAA30 counter inactive and FXN GAA850 conf 18.
For O=C1OC/C(=C(/O)c2ccc(Cl)cc2)C1=O the results were APJ ag inactive, GAA850 FXN act inactive, CCR6 antagonist inactive, CXCR6 inh inactive, EBI2 antag inactive and APJ antag inactive.
For OC1CCCN(c2c3c(nc4cc(-c5cccc(F)c5)nn24)CCCC3)C1 (centres undefined) the results were APJ ag inactive, GAA850 FXN act 14, CCR6 antagonist inactive, CXCR6 inh inactive, EBI2 antag inactive, APJ antag inactive, GAA30 counter 92 and FXN GAA850 conf 32.
`Cc1ccnc2nc(C(=O)OC(C)C(=O)NCc3ccccc3)nn12` (centres undefined) gave APJ ag inactive, GAA850 FXN act inactive, CCR6 antagonist inactive, CXCR6 inh inactive, EBI2 antag inactive and APJ antag inactive.
Cc1ccc2c(c1)N(C(=O)CCC(=O)NCc1cccnc1)CC(C)O2 (centres undefined) was read as APJ ag inactive, GAA850 FXN act inactive, CCR6 antagonist inactive, CXCR6 inh inactive, EBI2 antag inactive and APJ antag inactive.
CN(C)S(=O)(=O)n1cc(/C=C(\NC(=O)c2ccccc2Cl)C(=O)N2CCCC2)c2ccccc21 was read as APJ ag inactive, GAA850 FXN act 8.8, CCR6 antagonist inactive, CXCR6 inh inactive, EBI2 antag inactive, APJ antag inactive, GAA30 counter inactive and FXN GAA850 conf 11.
For O=C(c1ccc([N+](=O)[O-])cc1)N1CCN(Cc2ccccc2)CC1 the results were APJ ag inactive, GAA850 FXN act inactive, CCR6 antagonist inactive, CXCR6 inh inactive, EBI2 antag inactive and APJ antag inactive.
CCC(C)NC(=O)c1cnn2c(C)c3c(nc12)CCCC3 (centres undefined) was read as APJ ag inactive, GAA850 FXN act 7.8, CCR6 antagonist inactive, CXCR6 inh inactive, EBI2 antag inactive, APJ antag inactive, GAA30 counter inactive and FXN GAA850 conf 9.6.
Screening COc1c(O)ccc(/C=N/NC(=O)c2ccc3c(c2)OCCO3)c1[N+](=O)[O-] returned APJ ag inactive, GAA850 FXN act 7.7, CCR6 antagonist inactive, CXCR6 inh inactive, EBI2 antag inactive, APJ antag inactive, GAA30 counter 71 and FXN GAA850 conf 19.
`O=C(CSc1nnc(Cn2c(=O)sc3ccccc32)n1-c1ccccc1)N1CCOCC1` gave APJ ag inactive, GAA850 FXN act inactive, CCR6 antagonist inactive, CXCR6 inh inactive, EBI2 antag inactive and APJ antag inactive.
Screening COc1cccc(C(=O)Nc2nnc(-c3ccccc3)s2)c1 returned GAA850 FXN act 8.0, CCR6 antagonist inactive, CXCR6 inh inactive, EBI2 antag inactive, GAA30 counter 80 and FXN GAA850 conf 35.
`CC(=O)Oc1ccccc1Cn1c(C)c(C(=O)N(C)Cc2ccc(F)cc2)sc1=O` gave GAA850 FXN act inactive, CXCR6 inh inactive and EBI2 antag inactive.
Screening CCOc1ccc2cc(C#N)c(SCC(=O)N3CCOCC3)nc2c1 returned APJ ag inactive, GAA850 FXN act 9.7, CCR6 antagonist inactive, CXCR6 inh inactive, EBI2 antag inactive, APJ antag inactive, GAA30 counter 133 and FXN GAA850 conf 46.
`COC(=O)c1cc(Br)c(N)cc1OC` gave APJ ag inactive, GAA850 FXN act inactive, CCR6 antagonist inactive, CXCR6 inh inactive, EBI2 antag inactive and APJ antag inactive.
For COc1ccc(CCN2CC(C(=O)N3CCN(C(C)=O)CC3)CCC2=O)cc1 (centres undefined) the results were APJ ag inactive, GAA850 FXN act inactive, CCR6 antagonist inactive, CXCR6 inh inactive, EBI2 antag inactive and APJ antag inactive.
CN(C)C(=S)N=c1ssc(=S)n1Cc1cccnc1 was read as GAA850 FXN act 12, CCR6 antagonist inactive, CXCR6 inh inactive, EBI2 antag inactive, GAA30 counter inactive and FXN GAA850 conf 12.
`Nc1nc(N)nc(-c2cc([N+](=O)[O-])ccc2O)n1` gave APJ ag inactive, GAA850 FXN act 17, CCR6 antagonist inactive, CXCR6 inh inactive, EBI2 antag inactive, APJ antag inactive, GAA30 counter 69 and FXN GAA850 conf 51.
Screening c1ccc(OCCCn2nnc(-c3ccc(N4CCOCC4)cc3)n2)cc1 returned APJ ag inactive, GAA850 FXN act 8.6, CCR6 antagonist inactive, CXCR6 inh inactive, EBI2 antag inactive, APJ antag inactive, GAA30 counter inactive and FXN GAA850 conf 8.6.
For Cc1ccccc1-c1nnc(-c2ccc(Br)cc2)o1 the results were APJ ag inactive, GAA850 FXN act inactive, CCR6 antagonist inactive, CXCR6 inh inactive, EBI2 antag inactive and APJ antag inactive.
For COc1cccc(CN2CCC2(C)C(=O)Nc2ccc3c(c2)OCO3)c1F (centres undefined) the results were GAA850 FXN act inactive, CXCR6 inh inactive and EBI2 antag inactive.
`CC1CC(C)(C)OC(c2ccc(C(C)C)cc2)O1` (centres undefined) gave GAA850 FXN act inactive, CCR6 antagonist inactive, CXCR6 inh inactive and EBI2 antag inactive.
`CC1=C(c2ccc(F)cc2)[N+](=O)C(C)(C)N1[O-]` gave APJ ag inactive, GAA850 FXN act inactive, CCR6 antagonist inactive, CXCR6 inh inactive, EBI2 antag inactive and APJ antag inactive.
